# High-throughput results: PubChem, several laboratories
# An excerpt weighted towards active compounds, which were near 2.3% of everything screened.
# CRFR2-BP ag = agonists of CRF-BP/CRF-R2 complex, primary screen, cell-based, HEK293, calcium dye fluorescence, uHTS; activation, % at 13.2 µM; CRF-binding protein / CRF receptor 2 complex (human); 0.46% of 350,000 active; AID 588473, 2011; calcium dye fluorescence (FLIPR); percent of saturating CRF peptide response;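 active = activation of at least 50%, plus an integration ratio under a set limit after plate pattern correction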;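 also: plate controls were neutral control wells without compound for no effect and CRF at EC100 for full effect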
# HNF4A DNA FP = change in binding of human HNF4A to DNA, primary screen, biochemical, fluorescence polarization, FITC-DNA; Hepatocyte nuclear factor 4-alpha (Homo sapiens), P41235; 1 h; activity change, % at 10 µM; 0.3% of 360,000 active; in the data active = activity change above about 30%, passing the limit was not always enough
# TPT1 inhibitor = Candida albicans TPT1 enzyme inhibitors, primary screen, biochemical, fluorescence polarization; tRNA 2'-phosphotransferase TPT1 (Candida albicans SC5314); recombinant caTPT1, FP RNA substrate dephosphorylation; inhibition, % at 5 µM; 0.81% of 300,000 active; AID 1962, 2009;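 active = inhibition above the mean of all tested compounds plus 3 SD, set per screening campaign, cut at about 24% in these data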;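 also: plate controls were DMSO alone for no effect and ferristatin control at 100 nM for full effect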
# Rpn11 inh = Rpn11 (PSMD14) deubiquitinase inhibitors, primary screen, biochemical, fluorescence polarization, uHTS; AID 588493, 2011; 0.59% of 360,000 active; human 26S proteasome, Ub4-pepOG fluorescence polarization; 20S core pre-blocked with epoxomicin; calls only at 20 µM;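 active = inhibition at 20 µM, scaled to each plate's controls, above about 33%, limit read from the data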
# CSN deneddyl inh = inhibitors of CSN-mediated cullin deneddylation, primary screen, biochemical, fluorescence polarization, uHTS; COP9 signalosome complex subunit 5 (Homo sapiens), Q92905; Purified CSN, SCF-Nedd8-OG deneddylation; inhibition, % at 12.5 µM; 0.38% of 360,000 active; AID 651999, 2013;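 active = pattern-corrected inhibition above about 35%, with an unprinted fluorescence ratio check between 0.5 and 1.5, limit read from the data, passing the limit was not always enough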;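 also: 0% = enzyme with substrate and 100% = substrate without enzyme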
# Target sequence (Q92905 whole entry, looked up, one chain of several): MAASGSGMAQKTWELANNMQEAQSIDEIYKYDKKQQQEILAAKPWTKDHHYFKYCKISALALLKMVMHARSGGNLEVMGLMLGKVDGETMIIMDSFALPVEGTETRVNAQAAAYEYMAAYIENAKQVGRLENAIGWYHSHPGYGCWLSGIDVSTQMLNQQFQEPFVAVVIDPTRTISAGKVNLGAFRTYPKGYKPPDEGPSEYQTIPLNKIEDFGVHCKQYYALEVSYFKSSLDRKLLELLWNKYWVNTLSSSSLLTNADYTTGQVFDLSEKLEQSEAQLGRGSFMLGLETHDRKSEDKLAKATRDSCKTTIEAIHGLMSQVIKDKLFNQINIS
#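 Test system: Human Csn5 produced in HEK293T cells | Compound: 12.5 µM single point | Times: 90 min, room temperature | Signal: Fluorescence polarization readout | Read-out basis: % inhibition of substrate cleavage by Csn5 | Controls: no-enzyme wells high, enzyme-with-substrate wells low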
# CRFBP-R2 block = antagonists of CRF-BP/CRF-R2 complex, primary screen, cell-based, HEK293, calcium dye fluorescence, uHTS; 0.59% of 350,000 active; inhibition, % at 11.8 µM; CRF-induced calcium fluorescence; AID 588475, 2011;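 active = inhibition of the ligand-induced calcium signal above about 50% at the single tested concentration, limit read from the data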
# caTPT1 confirm = Candida albicans TPT1 inhibitors, confirmation, biochemical, fluorescence polarization, triplicate. shares compounds with TPT1 inhibitor. recombinant caTPT1, RNase T1 coupled. inhibition, % at 5 µM. 74% of 2,400 active. AID 2149, 2009;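 active = inhibition above the primary screen limit, the mean inhibition of all tested compounds plus 3 SD, cut at about 25% in these data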
# RNase T1 inh = RNase T1 inhibitors, counter-screen for TPT1 inhibitor project, biochemical, fluorescence polarization | shares compounds with TPT1 inhibitor | RNase T1 cleavage, 1536-well | inhibition, % at 5 µM | 83% of 2,400 active;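 active = inhibition above the solvent-only control well mean plus 3 SD, limit set per screening run, cut at about 23% in these data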;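 also: plate controls were DMSO wells with enzyme for no effect and wells without RNase T1 for full effect; inhibitors block cleavage so intact labeled substrate keeps polarization high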
# Target sequence (P00651 whole entry, looked up): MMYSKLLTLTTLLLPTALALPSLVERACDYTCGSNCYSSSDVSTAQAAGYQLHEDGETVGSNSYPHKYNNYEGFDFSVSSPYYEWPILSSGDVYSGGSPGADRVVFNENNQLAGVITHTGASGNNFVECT
# * marks the source's active call; other numbers are inactive results; i = inactive; . = no result given; + = active, no number.
SMILES,CRFR2-BP ag,HNF4A DNA FP,TPT1 inhibitor,Rpn11 inh,CSN deneddyl inh,CRFBP-R2 block,caTPT1 confirm,RNase T1 inh
Cn1cc(NC(=O)CCl)cn1,0,1,2,i,1,2,.,.
COc1ccc(CN2C(=O)CC(=O)NC2=O)cc1,2,10,24*,i,0,-11,18,24*
COC1=C[C@@H]2C3=C([C@@H]2C1=O)[C@@H](NC(C)=O)CCc1cc(OC)c(OC)c(OC)c13,0,-8,-5,i,-6,-12,.,.
O=P(Nc1ccccc1)(Oc1ccccc1)Oc1ccccc1,0,-1,-1,i,5,-11,.,.
C=CCn1c(O)c(C=Nc2c(C)n(C)n(-c3ccccc3)c2=O)c(=O)[nH]c1=O,-1,5,38*,i,5,13,18,24*
CCN1C(=O)/C(=C/c2ccc3c(c2)CCN3CCCCl)C(=O)NC1=S,0,-24,19,i,18,-3,.,.
Cc1cc(/C=C2\C(=O)NC(=O)N(Cc3ccccc3Cl)C2=O)c(C)n1-c1ccc(C(=O)O)cc1,37,-17,60*,.,20,-44,17,24*
Cc1cccc(-n2c(O)c(C=Nc3ccc(S(N)(=O)=O)cc3)c(=O)[nH]c2=O)c1,-1,-3,30*,i,-6,-6,8,11
Cc1ccc(N2C(=O)CC(=O)NC2=O)c(C)c1,-1,8,10,i,-1,57*,.,.
CCC(COC(=O)NC)NC(=O)Oc1cccc(C)c1 (centres undefined),2,-1,-1,i,2,9,.,.
CCOP(=O)(OCC)C(NC(=O)c1cccc([N+](=O)[O-])c1)C(Cl)(Cl)Cl (centres undefined),1,0,-3,i,5,-10,.,.
CCOC(=O)c1c(-n2c(C)cc(/C=C3\C(=O)NC(=O)N(C)C3=O)c2C)sc2c1CCCC2,30,2,17,i,2,-194,.,.
COC(=O)C1=C(c2cccc(C#N)c2)C[C@@H]2CC[C@H]1N2C(=O)NC(C)C,-1,-1,.,i,0,-5,.,.
COC(=O)C1=C(c2cc3ccccc3o2)C[C@@H]2CC[C@H]1N2C(=O)NCc1ccc(C(F)(F)F)cc1,4,2,-1,i,-2,-7,.,.
COC(=O)CCCNC(=O)CN1CC(c2ccccc2)CC1=O (centres undefined),2,3,0,i,0,0,.,.
Nc1c(C(=O)NC2CCCC2)c2nc3ccccc3nc2n1CC1CCCO1 (centres undefined),1,0,7,i,46*,-2,.,.
O=C1NC(=S)N(c2ccc(F)cc2)C(=O)/C1=C/c1ccco1,.,.,78*,.,.,.,.,.
Cc1ccc(N2C(=O)NC(=O)/C(=C\c3ccoc3)C2=O)cc1,54*,19,133*,i,58*,-76,27*,37*
O=c1[nH]c(=O)n(-c2ccc(Br)cc2)c(O)c1C=NC(CO)(CO)CO,2,-2,0,i,3,3,.,.
C1CN(P2(N3CC3)=NP(N3CC3)(N3CC3)=NP(N3CC3)(N3CC3)=N2)CCO1 (centres undefined),-1,5,.,i,4,-11,.,.
O=C(c1ccc2c(c1)N(Cc1ccccc1)CCS2)N1CCC2(CC1)OCCO2,1,-1,2,i,2,-3,.,.
O[C@@H]1CCCN2CCc3c([nH]c4ccccc34)[C@H]12,6,2,30*,i,5,8,14,23*
O=C(/C=C/c1c[nH]c2ccccc12)c1c(O)n(CCc2ccccc2)c(=O)[nH]c1=O,166*,-96,169*,.,-75,-132,177*,162*
CCOC(=O)c1c(C)n(Cc2ccco2)c2ccc(OC)cc12,-1,-3,-3,i,4,4,.,.
COc1ccc(/C=C2/C(=O)NC(=O)N(Cc3ccco3)C2=O)cc1,.,.,33*,.,.,.,.,.
SMILES,CRFR2-BP ag,HNF4A DNA FP,TPT1 inhibitor,Rpn11 inh,CSN deneddyl inh,CRFBP-R2 block,caTPT1 confirm,RNase T1 inh
COc1cc(/C=C2\C(=O)NC(=O)N(c3ccccc3)C2=O)cc(OC)c1O,5,-1,51*,i,3,-10,4,11
Cc1ccc2c(c1)N(C(=O)CCC(=O)N1CCC3(CC1)OCCO3)CCO2,-1,1,-2,i,-1,4,.,.
CN1CCN(CCOC2c3ccccc3CSc3ccc(Cl)cc32)CC1 (centres undefined),-5,-1,55*,i,6,-32,3,9
CNP(=O)(Oc1ccccc1)OC12CC3CC(CC(C3)C1)C2 (centres undefined),2,2,0,i,4,78*,.,.
CC1CCCCC12C(=O)NC(=O)NC2=O (centres undefined),3,2,.,i,-4,-18,.,.
Cc1cc(C(=O)NP(=O)(N2CCOCC2)N2CCOCC2)c(C)n1C1CC1,1,4,1,i,5,7,.,.
O=C1NC(=O)C(CCc2ccncc2)(Cc2ccc([N+](=O)[O-])cc2)C(=O)N1,7,3,28*,i,2,17,2,4
CCOC(=O)c1c(/N=C/c2c(O)n(-c3ccccc3F)c(=S)[nH]c2=O)sc2c1CCCC2,3,-5,38*,.,23,1,86*,96*
Cc1cc(/C=C2\C(=O)NC(=O)N(Cc3ccccc3)C2=O)c(C)n1-c1ccc(Cl)c(C(=O)O)c1,6,-45,16,i,57,-11,.,.
CC(CC(C#N)(c1ccccc1)c1ccccc1)N1CCOCC1 (centres undefined),-4,0,.,i,2,5,.,.
Cc1ccc(OCCn2cccc2/C=C2/C(=O)NC(=O)N(Cc3ccco3)C2=O)cc1,-1,-8,25*,i,29,-9,41*,27*
